Test results: publication PMC3517046 (ChemMedChem, 2011)

What was measured:
ATX [1] = target: T1, ATX (Homo sapiens, UniProt Q13822); assay: Inhibition of pNP-TMP hydrolysis by ATX; format: biochemical; settings: compound 10 μM, 5 mM pNP-TMP, 4 nM ATX; compared with LPA 18:1 10 μM
Procedure, shortened: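 Reactions held 4 nM ATX and 5 mM pNP-TMP, with vehicle or 10 µM test compound, in Tris 50 mM/NaCl 140 mM/KCl 5 mM/CaCl2 1 mM/MgCl2 1 mM, pH 8.0. They ran at 37 °C with absorbance monitored at 405 nm.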

MM1 hepatoma cells = assay: MM1 cell invasion of HUVEC monolayers; format: cell-based, rat
Procedure, shortened: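 HUVECs (passage 7, 1.3×10^5/well) were grown on 0.2% gelatin for two days to confluence. Rat MM1 hepatoma cells, calcein AM-labelled (2 µg/mL, 2 h), were seeded at 5×10^4/well. Invasion ran 24 h in MCDB-131 with 1% serum, with or without 1.5 µM LPC (BSA-complexed, 30 µM BSA final). After five PBS rinses and formalin fixation, flattened cells beneath the monolayer were counted in ≥5 fields at 100×.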

ATX [2] = target: T1, ATX; assay: Inhibition of LPA production from ADMAN-LPC by ATX; format: biochemical; settings: compound 3 μM, 0.5 μM ADMAN-LPC, 100 nM ATX
Procedure, shortened: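 ADMAN-LPC (0.5 µM final) was incubated with 100 nM ATX, with or without 3 µM test compound, at 37 °C for 4 h. Lipids were extracted and separated by silica TLC in CHCl3/MeOH/NH4OH (60:35:8). Fluorescent LPC and LPA bands were visualized under a UV imager.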

[3] = target: recombinant, purified human ATX (Homo sapiens, UniProt Q13822); assay: ATX IC50 and mechanism of inhibition; format: biochemical
Procedure, shortened: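 Recombinant purified human ATX with FS3 (1 µM final) in Tris 50 mM, NaCl 140 mM, KCl 5 mM, CaCl2 1 mM, MgCl2 1 mM, pH 8.0, plus 15 µM fatty-acid-free BSA. IC50 came from full dose-responses. For mechanism, FS3 was varied 0.3–20 µM at three inhibitor levels including zero.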

[4] = Pharmacokinetics after i.v. bolus; format: in vivo, Sprague-Dawley rats; settings: rat
Procedure, shortened: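 Male Sprague–Dawley rats (250–275 g) fitted with jugular and femoral catheters received a single 5.8 mg/kg i.v. femoral bolus; drug was dissolved in propylene glycol and diluted in rat plasma. Jugular blood was drawn from 5 to 1440 min into lithium heparin. Plasma was butanol-extracted at pH 4.0 with internal standard and quantified by LC-MS/MS on a C8 column. Non-compartmental analysis gave AUC (trapezoidal), CL=dose/AUC, MRT=AUMC/AUC and Vdss=CL×MRT.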

plasma LPA = assay: Plasma LPA levels after i.v. bolus; format: in vivo, Sprague-Dawley rats; settings: rat, i.v. 5.8 mg/kg, first rapid decrease
Swiss mice = assay: Acute murine toxicity study; format: in vivo; settings: 1-10-30 mg/kg/day for 10 days
NPP6 = target: T2, NPP6 (Homo sapiens, UniProt Q6UWR7); assay: NPP6 inhibition assay; format: biochemical; settings: read-out: NPP6 Activity, % control (10μM)
T2 sequence (Q6UWR7 23-440): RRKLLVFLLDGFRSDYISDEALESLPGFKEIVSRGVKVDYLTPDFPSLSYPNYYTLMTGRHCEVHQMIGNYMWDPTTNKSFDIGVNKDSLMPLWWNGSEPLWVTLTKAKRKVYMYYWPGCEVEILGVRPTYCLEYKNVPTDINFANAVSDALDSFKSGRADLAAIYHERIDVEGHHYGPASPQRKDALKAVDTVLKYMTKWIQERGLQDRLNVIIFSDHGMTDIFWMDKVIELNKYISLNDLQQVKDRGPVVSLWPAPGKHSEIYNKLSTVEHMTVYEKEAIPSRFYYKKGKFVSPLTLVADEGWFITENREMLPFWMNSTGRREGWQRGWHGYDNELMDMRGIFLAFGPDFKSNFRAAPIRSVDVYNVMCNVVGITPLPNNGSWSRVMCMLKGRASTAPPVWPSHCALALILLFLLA
Procedure, shortened: (§1)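 Recombinant purified NPP6 or NPP7 (8.3 nM final) was incubated with pNPPC (10 µM) and a single 10 µM compound concentration. Liberated p-nitrophenol was read at 405 nm for up to 1 h, within the linear range. Activity was normalized to vehicle control.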

NPP7 = target: T3, NPP7 (Homo sapiens, UniProt Q6UWV6); assay: NPP7 inhibition assay; format: biochemical; settings: read-out: NPP7 Activity, % control (10μM)
T3 sequence (Q6UWV6 22-458): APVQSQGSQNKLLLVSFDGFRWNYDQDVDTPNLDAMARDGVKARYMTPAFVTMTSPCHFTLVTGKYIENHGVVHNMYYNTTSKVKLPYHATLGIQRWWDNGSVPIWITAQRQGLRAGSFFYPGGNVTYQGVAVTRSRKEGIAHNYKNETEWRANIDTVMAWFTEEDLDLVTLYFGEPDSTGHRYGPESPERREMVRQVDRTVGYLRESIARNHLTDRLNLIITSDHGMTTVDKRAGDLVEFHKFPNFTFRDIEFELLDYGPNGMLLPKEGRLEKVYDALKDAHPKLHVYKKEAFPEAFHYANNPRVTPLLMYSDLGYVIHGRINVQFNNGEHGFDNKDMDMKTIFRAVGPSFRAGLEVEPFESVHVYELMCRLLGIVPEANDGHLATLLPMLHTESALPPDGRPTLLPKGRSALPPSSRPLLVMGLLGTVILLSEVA
Procedure, shortened: as §1

[5] = male, Sprague-Dawley, plasma, iv, 5.8 mg/kg

## CCCCCCCCCCCCCCCc1ccc(CP(=O)(O)O)cc1 [Compound 22, 4-pentadecylbenzylphosphonic acid]
ATX [1]
  inhibition of hydrolysis of pNP-TMP: inhibit the hydrolysis
MM1 hepatoma cells; compounds alone, without LPC
  basal rate of invasion of HUVEC monolayer: did not reduce
MM1 hepatoma cells; with 1.5 μM LPC, 24 h
  LPC-dependent invasion of the HUVEC monolayer: dose-dependently inhibited
ATX [2]
  inhibition of hydrolysis of ADMAN-LPC (LPA production): inhibited
[3]; FS-3 substrate 0.3-20 μM, inhibitor 0, 0.5x, 2x IC50
  ATX Mechanism of Inhibition: Mixed
[3]; affinity for enzyme substrate complex, FS-3
  ATX Ki′: 0.28 µM
[4]; [5]
  MRT: 7.6 h
  clearance: 8.6 ± 0.5 mL/min/kg
[4]; male, Sprague-Dawley, plasma, iv, 5.8 mg/kg, terminal half-life, i.v. 5.8 mg/kg
  half-life: 600 min
[4]; i.v. 5.8 mg/kg
  mean plasma residence time: 7.6 ± 0.5 h
Plasma LPA
  time of nadir of plasma LPA levels: 60 min
Swiss mice
  death: No death was detected in any of the groups
Swiss mice; i.p.
  non-observable adverse effect level: > 10 mg/kg

## CCCCCCCCCCCCCC(=O)Nc1ccc(CP(=O)(O)O)cc1 [Compound S32826, 4-tetradecanoylaminobenzyl phosphonic acid]
NPP6
  remaining activity at 10 µM: 102%
NPP7
  remaining activity at 10 µM: 101%
